Measured values gathered from unrelated publications.
Lines come from different studies, so protocols differ.
Target: Serine/threonine-protein kinase A-Raf (ARAF, Homo sapiens, UniProt P10398)
One construct used (P10398 1-606): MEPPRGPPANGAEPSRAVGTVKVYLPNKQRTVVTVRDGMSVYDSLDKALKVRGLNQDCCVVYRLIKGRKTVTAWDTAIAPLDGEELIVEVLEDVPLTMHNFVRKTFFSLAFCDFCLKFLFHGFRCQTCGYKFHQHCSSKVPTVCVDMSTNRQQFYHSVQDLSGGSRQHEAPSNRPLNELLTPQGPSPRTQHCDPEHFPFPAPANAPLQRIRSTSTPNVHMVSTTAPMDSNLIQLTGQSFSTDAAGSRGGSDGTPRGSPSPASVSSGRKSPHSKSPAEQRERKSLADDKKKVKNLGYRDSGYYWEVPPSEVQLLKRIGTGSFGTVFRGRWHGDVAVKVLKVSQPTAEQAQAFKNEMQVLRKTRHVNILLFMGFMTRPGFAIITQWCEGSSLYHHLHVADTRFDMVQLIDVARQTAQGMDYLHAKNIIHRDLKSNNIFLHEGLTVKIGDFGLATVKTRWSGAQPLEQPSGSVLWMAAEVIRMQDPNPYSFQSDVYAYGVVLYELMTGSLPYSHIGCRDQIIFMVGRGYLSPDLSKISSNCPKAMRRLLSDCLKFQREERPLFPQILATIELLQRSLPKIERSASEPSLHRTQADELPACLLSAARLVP

SMILES | observed | action | technique | cell line | tested at | measurement | result
CCN1CCN(Cc2ccc(NC(=O)c3ccc(C)c(/C=C/c4cnc5[nH]ccc5c4OC)c3)cc2C(F)(F)F)CC1 | target engagement in cells | inhibitor | chemoproteomics | A-375 | 0.5 µM | inhibition | -68.8%
CC(C)(O)[C@H]1CC[C@H](Nc2ccc3ncc(-c4cccc(C(F)(F)F)c4)n3n2)CC1 | enzyme activity | inhibitor | – | – | 1 µM | remaining activity | 96.9%
CN1CC(Oc2cnc(C#N)cc2-c2ccn3nc(NC(=O)C4CC4)cc3c2)C1 | enzyme activity | inhibitor | – | – | 1 µM | inhibition | 1%
COc1cc(Cl)c(C(=O)N[C@@H](CN[C@H]2CC[C@@H](N)CC2)Cc2ccc(C#N)cc2)cc1-c1ccc(CN[C@H](C)c2ccc(C)cc2)o1 | enzyme activity | inhibitor | – | – | 1 µM | remaining activity | 101%
O=C1NC(=O)c2cc(Nc3ccc(F)cc3)c(Nc3ccc(F)cc3)cc21 | cell-free assay | – | – | – | 0.5 µM | remaining signal | 90.7%
CCN1CCN(Cc2ccc(NC(=O)c3ccc(C)c(Oc4ccnc5[nH]ccc45)c3)cc2C(F)(F)F)CC1 | target engagement in cells | inhibitor | chemoproteomics | A-375 | 5 µM | inhibition | -85.6%
COc1cccc2c(NCc3ccccc3)nc(-n3c(N)nc4ccccc43)nc12 | target engagement in cells | inhibitor | chemoproteomics | – | 20 mM | inhibition | -7.3%
Cc1cc(NC(=O)c2cccc3cc(-c4cccc5[nH]nc(N)c45)ccc23)ccc1F | enzyme activity | inhibitor | – | – | 0.1 µM | activity vs control | 98%
Cc1sc(C(=O)NC2COC2)cc1-n1cc(NC(=O)Nc2c(F)cccc2Cl)cn1 | enzyme activity | inhibitor | – | – | 10 µM | remaining activity | 84.1%
CNC(=O)c1cc(Oc2ccc(NC(=O)Nc3ccc(Cl)c(C(F)(F)F)c3)cc2)ccn1 | cell-free assay | – | – | – | 0.5 µM | remaining signal | 7.04%
CCCCNc1ncc2c(-c3ccc(F)cc3)nn(C[C@H]3CC[C@H](N)CC3)c2n1 | target engagement in cells | inhibitor | chemoproteomics | – | 20 mM | inhibition | 32.9%
O=C(Nc1cnn(-c2csc(C(=O)NC3COC3)c2)c1)Nc1c(F)cccc1Cl | enzyme activity | inhibitor | – | – | 5 µM | remaining activity | 94.4%
